Active and inactive are the calls of the source. The calls are words filed in the database; no cut-off is given here.
Tests used:
[1] = target: T1, Oxysterols receptor LXR-alpha (Homo sapiens) (UniProt Q13133); experiment: Transactivational antagonist activity at human LXRalpha transfected in HEK293 cells coexpressing CMX-Gal4N-NCoR assessed as NCoR recruitment after 16 hrs by reporter gene assay; assay type: functional, cell-based
T1 sequence (whole entry): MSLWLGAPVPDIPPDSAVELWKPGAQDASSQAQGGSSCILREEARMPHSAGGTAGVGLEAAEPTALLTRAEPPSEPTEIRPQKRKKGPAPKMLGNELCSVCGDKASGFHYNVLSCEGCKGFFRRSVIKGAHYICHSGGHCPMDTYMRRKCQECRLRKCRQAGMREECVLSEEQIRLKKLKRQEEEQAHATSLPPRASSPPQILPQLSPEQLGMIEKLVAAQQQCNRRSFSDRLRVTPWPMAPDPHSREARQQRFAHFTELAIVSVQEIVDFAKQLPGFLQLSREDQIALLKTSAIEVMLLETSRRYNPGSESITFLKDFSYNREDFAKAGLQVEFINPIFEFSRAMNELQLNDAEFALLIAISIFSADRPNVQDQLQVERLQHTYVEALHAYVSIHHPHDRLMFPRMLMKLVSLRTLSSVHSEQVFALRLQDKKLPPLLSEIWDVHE
Summary of the method: (§1)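 Mammalian two-hybrid in HEK293 cells by calcium phosphate cotransfection: CMX-VP16N-hLXRα, Gal4N-fused SRC1, DRIP205, NCoR or SMRT (15 ng), tk-MH100×4-luc (50 ng) and CMX-β-gal (10 ng). Compound or DMSO added 8 h after transfection for 16 h. Luciferase was normalized to β-galactosidase, in triplicate.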

[2] = target: T2, Oxysterols receptor LXR-beta (Homo sapiens, UniProt P55055); experiment: Transactivational agonist activity at human LXRbeta transfected in HEK293 cells expressing CMX-Gal4N assessed as luciferase activity at 30 uM after 16 hrs by reporter gene assay; assay type: cell-based; conditions: hek293, 16 h
T2 sequence (P55055 whole entry): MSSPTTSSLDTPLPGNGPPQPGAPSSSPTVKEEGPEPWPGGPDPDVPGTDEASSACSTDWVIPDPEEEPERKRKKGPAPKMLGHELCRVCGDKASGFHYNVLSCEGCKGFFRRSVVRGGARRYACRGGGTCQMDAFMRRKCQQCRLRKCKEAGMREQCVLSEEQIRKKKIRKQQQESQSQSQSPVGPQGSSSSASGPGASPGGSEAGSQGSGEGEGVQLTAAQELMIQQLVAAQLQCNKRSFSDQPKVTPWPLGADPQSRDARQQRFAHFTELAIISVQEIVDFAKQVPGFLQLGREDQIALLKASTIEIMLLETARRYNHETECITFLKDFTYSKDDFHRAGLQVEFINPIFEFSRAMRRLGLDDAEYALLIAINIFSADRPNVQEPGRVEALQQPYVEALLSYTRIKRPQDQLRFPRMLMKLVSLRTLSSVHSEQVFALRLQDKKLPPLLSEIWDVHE

[3] = target: T3, Oxysterols receptor LXR-alpha (Homo sapiens, UniProt Q13133); experiment: Transactivational agonist activity at human LXRalpha transfected in HEK293 cells expressing CMX-Gal4N assessed as luciferase activity at 30 uM after 16 hrs by reporter gene assay; assay type: cell-based; conditions: hek293, 16 h
T3 sequence (Q13133 whole entry): T1 sequence (whole entry)

[4] = target: T4, Retinoic acid receptor RXR-alpha (Homo sapiens) (UniProt P19793); experiment: Antagonist activity at human Gal4-fused RXRalpha assessed as inhibition of SR11215-induced luciferase activity at 0.1 to 10 uM by reporter gene assay; assay type: functional
T4 sequence (whole entry): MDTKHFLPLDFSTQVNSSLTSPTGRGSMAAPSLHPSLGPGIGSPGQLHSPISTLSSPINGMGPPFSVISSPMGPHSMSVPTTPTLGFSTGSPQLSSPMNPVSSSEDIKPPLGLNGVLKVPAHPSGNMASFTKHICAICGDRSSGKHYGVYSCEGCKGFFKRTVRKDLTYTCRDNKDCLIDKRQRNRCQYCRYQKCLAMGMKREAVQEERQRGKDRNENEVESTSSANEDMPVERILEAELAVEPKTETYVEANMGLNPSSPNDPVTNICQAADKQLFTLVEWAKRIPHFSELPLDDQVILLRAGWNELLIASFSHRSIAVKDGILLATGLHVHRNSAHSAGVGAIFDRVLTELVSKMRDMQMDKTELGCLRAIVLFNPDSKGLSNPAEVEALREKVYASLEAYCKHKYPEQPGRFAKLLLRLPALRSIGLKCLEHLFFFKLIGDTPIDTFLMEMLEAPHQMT

[5] = Transrepressional activity at LXR in C57BL/6J mouse peritoneal macrophages assessed as inhibition of LPS-induced IL-1beta mRNA expression at 10 uM incubated for 6 hr prior to LPS-challenge measured after 18 hrs by RT-PCR analysis
Summary of the method: (§2)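 Thioglycollate-elicited peritoneal macrophages (wild-type C57BL/6J or LXRα-null, 8–10 weeks) were plated at 4 × 10⁶/well and pretreated with compound 6 h before LPS 100 ng/mL. Cells were harvested after 18 h. il-6 and il-1β mRNA were measured by real-time quantitative PCR, normalized to GAPDH.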

[6] = target: T1, Oxysterols receptor LXR-alpha (Homo sapiens); experiment: Transactivational antagonist activity at human LXRalpha transfected in HEK293 cells coexpressing CMX-Gal4N-SMRT assessed as SMRT recruitment after 16 hrs by reporter gene assay; assay type: functional, cell-based; summary of the method: as §1
[7] = target: T3, Oxysterols receptor LXR-alpha; experiment: Transactivational agonist activity at human LXRalpha transfected in HEK293 cells coexpressing CMX-Gal4N-DRIP205 assessed as DRIP205 recruitment at 10 uM after 16 hrs by mammalian two-hybrid assay; assay type: cell-based; conditions: hek293, 16 h; summary of the method: as §1
[8] = Transrepressional activity at LXR in C57BL/6J mouse peritoneal macrophages assessed as inhibition of LPS-induced IL-6 mRNA expression at 10 uM incubated for 6 hr prior to LPS-challenge measured after 18 hrs by RT-PCR analysis; summary of the method: as §2
[9] = target: T4, Retinoic acid receptor RXR-alpha (Homo sapiens); experiment: Agonist activity at human Gal4-fused RXRalpha assessed as luciferase activity at 0.1 to 10 uM by reporter gene assay; assay type: functional
[10] = target: T5, Peroxisome proliferator-activated receptor gamma (Homo sapiens) (UniProt P37231); experiment: Antagonist activity at human Gal4-fused PPARgamma assessed as inhibition of ciglitazone-induced luciferase activity at 0.1 to 10 uM by reporter gene assay; assay type: functional
T5 sequence (whole entry): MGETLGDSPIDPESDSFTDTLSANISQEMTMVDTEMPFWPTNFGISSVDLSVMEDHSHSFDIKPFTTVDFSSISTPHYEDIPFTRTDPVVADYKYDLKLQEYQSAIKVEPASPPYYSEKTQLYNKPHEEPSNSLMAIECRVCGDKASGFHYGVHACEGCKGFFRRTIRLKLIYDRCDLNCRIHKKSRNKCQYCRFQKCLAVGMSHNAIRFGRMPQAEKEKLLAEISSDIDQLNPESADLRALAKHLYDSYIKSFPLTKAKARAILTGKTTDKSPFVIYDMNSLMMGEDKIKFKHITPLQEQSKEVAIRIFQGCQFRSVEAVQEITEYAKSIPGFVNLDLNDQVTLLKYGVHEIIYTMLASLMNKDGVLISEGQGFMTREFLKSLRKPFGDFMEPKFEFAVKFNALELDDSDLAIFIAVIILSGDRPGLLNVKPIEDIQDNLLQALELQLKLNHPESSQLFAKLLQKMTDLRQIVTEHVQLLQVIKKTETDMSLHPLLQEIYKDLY

Activity [1]: Dose-dependent effect
Activity [2]: Not Active
Activity [3]: Not Active
inhibition [4]: inactive
inhibition [5]: Active
Activity [6]: Dose-dependent effect
inhibition [8]: Active
Activity [9]: inactive
inhibition [10]: inactive
SMILES: C=C1c2ccccc2C(=O)N(C)c2ccc(CC)cc21
Activity [7]: Non-toxic

— ChEMBL document CHEMBL2169742, “Design, synthesis, and biological evaluation of novel transrepression-selective liver X receptor (LXR) ligands with 5,11-dihydro-5-methyl-11-methylene-6H-dibenz[b,e]azepin-6-one skeleton” (J Med Chem, 2012)
